In paper PMC6982535 (Science (New York, N.Y.), 2019):

How the values were obtained:
Type in all cases: cell-based
hERG = hERG (Homo sapiens, UniProt Q12809); assay: hERG channel currents in inside-out patches; settings: inside-out patches; result in words
TREK-2 [1] = biological target: T1, TREK-2 (Homo sapiens, UniProt P57789); assay: TREK-2 channel currents, BL-1249 dose-response ± TEA or THexA; settings: extended screening; result in words
T1 sequence (P57789 1-538): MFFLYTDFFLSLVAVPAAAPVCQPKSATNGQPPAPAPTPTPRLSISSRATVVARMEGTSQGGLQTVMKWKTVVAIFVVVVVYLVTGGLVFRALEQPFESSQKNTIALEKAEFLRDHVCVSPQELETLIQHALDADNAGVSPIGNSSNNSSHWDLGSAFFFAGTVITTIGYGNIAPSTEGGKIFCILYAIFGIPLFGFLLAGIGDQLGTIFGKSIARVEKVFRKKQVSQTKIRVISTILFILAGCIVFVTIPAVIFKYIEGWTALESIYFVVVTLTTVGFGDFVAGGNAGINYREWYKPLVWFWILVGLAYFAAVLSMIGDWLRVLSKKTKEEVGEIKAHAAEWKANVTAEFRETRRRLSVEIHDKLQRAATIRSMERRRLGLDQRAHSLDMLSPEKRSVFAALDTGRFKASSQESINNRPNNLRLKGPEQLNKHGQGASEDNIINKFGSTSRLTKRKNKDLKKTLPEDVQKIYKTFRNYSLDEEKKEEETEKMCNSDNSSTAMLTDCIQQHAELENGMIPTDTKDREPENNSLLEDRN
Procedure, shortened: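 TREK-2 concentration-response curves for test compound were run with and without intracellular blocker: 100 mM TEA (n ≥ 12) or 5 μM THexA (n ≥ 13). Inhibition of basal current by each blocker was also quantified.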

TALK-2 = biological target: T2, TALK-2 (Homo sapiens, UniProt Q96T54); assay: TALK-2 currents in inside-out patches; settings: result in words
T2 sequence (Q96T54 1-332): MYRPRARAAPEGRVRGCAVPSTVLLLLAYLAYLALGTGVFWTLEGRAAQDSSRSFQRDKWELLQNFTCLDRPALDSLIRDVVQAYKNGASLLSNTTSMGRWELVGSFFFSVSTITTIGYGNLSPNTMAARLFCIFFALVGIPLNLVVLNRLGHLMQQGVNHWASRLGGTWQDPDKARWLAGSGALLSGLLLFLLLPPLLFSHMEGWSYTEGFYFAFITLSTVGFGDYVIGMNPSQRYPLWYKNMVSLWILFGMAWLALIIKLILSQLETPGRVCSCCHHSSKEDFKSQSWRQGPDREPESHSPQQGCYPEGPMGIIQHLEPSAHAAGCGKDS
Procedure, shortened: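 TALK-2 currents were recorded in inside-out patches from Xenopus oocytes. Fold activation was measured with 50 μM test compound or 1 mM 2-APB, applied at several intracellular pH values.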

THIK-1 = biological target: T3, THIK-1 (Homo sapiens, UniProt Q9HB14); assay: Extended screening of K2P channels with BL-1249: THIK-1; settings: result in words
T3 sequence (Q9HB14 1-408): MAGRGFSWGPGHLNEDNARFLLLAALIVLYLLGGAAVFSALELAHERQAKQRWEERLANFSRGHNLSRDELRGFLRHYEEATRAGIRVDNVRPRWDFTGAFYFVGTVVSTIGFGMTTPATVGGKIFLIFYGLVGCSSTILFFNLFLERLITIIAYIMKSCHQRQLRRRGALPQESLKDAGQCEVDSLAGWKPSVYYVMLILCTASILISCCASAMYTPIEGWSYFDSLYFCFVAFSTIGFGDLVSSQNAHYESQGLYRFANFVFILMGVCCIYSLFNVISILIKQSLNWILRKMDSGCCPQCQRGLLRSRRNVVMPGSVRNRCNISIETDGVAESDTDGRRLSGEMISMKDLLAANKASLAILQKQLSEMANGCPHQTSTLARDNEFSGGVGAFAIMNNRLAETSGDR

THIK-2 = biological target: T4, THIK-2 (Homo sapiens, UniProt Q9HB15); assay: Extended screening of K2P channels with BL-1249: THIK-2; settings: result in words
T4 sequence (Q9HB15 1-430): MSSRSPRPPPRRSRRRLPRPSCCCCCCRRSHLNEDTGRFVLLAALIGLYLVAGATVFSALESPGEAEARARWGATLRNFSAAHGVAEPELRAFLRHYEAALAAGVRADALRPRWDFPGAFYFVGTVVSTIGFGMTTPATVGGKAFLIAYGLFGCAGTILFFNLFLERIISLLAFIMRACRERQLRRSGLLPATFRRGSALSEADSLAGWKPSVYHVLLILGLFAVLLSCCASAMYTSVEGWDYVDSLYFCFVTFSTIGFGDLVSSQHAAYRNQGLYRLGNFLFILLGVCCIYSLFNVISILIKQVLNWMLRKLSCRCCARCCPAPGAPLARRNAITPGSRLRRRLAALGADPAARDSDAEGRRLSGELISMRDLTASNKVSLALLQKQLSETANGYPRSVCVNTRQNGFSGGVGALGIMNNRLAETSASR

TREK-1 L304C = biological target: T5, TREK-1 L304C (Homo sapiens, UniProt O95069, L304C); assay: Cysteine-modification protection: MTS-TBAO modification of TREK-1 L304C; settings: 10 μM MTS-TBAO; BL-1249 50 μM, ML335 50 μM, 2-APB 1 mM; result in words
T5 sequence (O95069 1-426 L304C): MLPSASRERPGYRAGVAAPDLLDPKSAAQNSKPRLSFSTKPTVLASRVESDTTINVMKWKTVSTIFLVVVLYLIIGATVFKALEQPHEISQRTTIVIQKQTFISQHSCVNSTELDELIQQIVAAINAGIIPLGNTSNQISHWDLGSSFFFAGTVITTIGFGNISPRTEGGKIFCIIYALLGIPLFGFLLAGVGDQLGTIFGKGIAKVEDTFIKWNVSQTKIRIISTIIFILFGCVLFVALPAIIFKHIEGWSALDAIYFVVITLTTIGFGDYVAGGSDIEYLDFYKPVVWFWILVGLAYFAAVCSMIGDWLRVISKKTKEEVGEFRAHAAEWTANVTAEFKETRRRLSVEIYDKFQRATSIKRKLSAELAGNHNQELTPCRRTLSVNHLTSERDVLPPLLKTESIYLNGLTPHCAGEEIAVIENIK

TREK-2 [2] = biological target: T1, TREK-2; assay: Single channel recordings of TREK-2 expressed in HEK293 cells; settings: TREK-2 in HEK293 cells

hERG, sequence (Q12809 whole entry): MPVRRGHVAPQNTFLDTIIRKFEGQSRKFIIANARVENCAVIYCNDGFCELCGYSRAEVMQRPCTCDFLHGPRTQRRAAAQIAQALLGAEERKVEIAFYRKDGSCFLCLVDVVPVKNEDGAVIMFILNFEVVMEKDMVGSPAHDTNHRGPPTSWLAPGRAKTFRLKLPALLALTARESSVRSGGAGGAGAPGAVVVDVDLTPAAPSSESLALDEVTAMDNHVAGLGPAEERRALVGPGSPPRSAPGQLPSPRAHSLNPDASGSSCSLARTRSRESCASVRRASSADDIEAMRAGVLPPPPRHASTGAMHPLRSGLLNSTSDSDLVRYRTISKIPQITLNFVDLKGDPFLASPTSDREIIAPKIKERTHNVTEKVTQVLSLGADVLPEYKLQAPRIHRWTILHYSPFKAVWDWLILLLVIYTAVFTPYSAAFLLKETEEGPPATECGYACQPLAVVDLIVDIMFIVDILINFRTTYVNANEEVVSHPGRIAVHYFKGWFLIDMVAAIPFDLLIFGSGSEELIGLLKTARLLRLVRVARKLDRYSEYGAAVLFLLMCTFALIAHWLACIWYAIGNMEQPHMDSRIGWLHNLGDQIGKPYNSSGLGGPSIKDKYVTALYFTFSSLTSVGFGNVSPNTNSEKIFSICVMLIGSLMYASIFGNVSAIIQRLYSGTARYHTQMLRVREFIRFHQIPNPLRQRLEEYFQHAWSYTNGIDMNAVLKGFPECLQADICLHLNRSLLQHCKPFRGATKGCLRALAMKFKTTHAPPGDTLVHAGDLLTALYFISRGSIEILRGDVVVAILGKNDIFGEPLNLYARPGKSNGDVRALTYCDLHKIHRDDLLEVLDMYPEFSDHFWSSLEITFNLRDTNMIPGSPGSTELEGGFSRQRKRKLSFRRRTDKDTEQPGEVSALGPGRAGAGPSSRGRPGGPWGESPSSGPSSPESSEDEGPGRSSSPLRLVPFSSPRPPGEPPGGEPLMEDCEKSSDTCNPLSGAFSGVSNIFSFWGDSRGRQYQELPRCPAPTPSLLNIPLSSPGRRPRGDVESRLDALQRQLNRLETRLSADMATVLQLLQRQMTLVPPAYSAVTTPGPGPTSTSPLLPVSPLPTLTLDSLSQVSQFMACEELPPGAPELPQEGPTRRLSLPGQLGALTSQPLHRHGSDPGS

Structure (SMILES): c1ccc(-c2nn[nH]n2)c(Nc2cccc3c2CCCC3)c1 [BL-1249]
- opening / activation of hERG channels (hERG): equal efficiency in opening
- activation of TREK-2 (TREK-2 [1]): potent activation
- activation of TALK-2 (TALK-2; extended screening): potent activation
- pH dependence of TALK-2 activation (TALK-2; lowering pHi to 5, 50 μM BL-1249 or 1 mM 2-APB): potency dropped strongly
- activation of THIK-1 (THIK-1): potent activation
- activation of THIK-2 (THIK-2): potent activation
- time course of irreversible pore blockade by MTS-TBAO (TREK-1 L304C): markedly slowed
- single channel amplitude, outward (TREK-2 [2]; +100 mV, with BL-1249 (basal 17.7 ± 1.3), n = 7): 21.7 ± 1.4 pA
- single channel amplitude, inward (TREK-2 [2]; -100 mV, with BL-1249 (basal -29.3 ± 1.5), n = 7): -34.1 ± 1.9 pA
- open probability (TREK-2 [2]; result in words): increase in open probability
